Screens (PubChem BioAssay)
Most compounds without a hit are left out; they make up all but 3.1% or so of the library.
SENP8 block-1: SENP8 (human) protease inhibition; Q96LD8; recombinant SENP8, Nedd8 substrate fluorescence; AID 602440; inhibition, % at 20 µM; 360,000 tested, 0.64% active; in the data active = inhibition mostly above about 40%, no sharp cut-off; inactive = mostly below about 27%
Target sequence (Q96LD8 whole entry, looked up): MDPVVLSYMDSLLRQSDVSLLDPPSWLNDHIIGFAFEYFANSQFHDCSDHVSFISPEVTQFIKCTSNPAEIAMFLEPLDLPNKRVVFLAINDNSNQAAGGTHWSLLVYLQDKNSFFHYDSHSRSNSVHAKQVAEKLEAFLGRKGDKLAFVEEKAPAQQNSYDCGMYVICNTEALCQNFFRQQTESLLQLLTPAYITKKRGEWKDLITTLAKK
UBC13 inh: human UBC13 polyubiquitination inhibition; P61088; 330,000 tested, 0.47% active; UBC13 polyubiquitin chain formation, TR-FRET; inhibition, % at 20 µM; AID 485273; in the data active = inhibition above about 45%, passing the limit was not always enough
Apaf1 inhib: inhibitors of human Apaf-1 apoptosome | 330,000 tested, 0.71% active | reconstituted apoptosome caspase-3 activity, DEVD-Rh110 fluorescence | inhibition, % at 20 µM | AID 489030 | O14727; active = inhibition of at least 40% at 20 µM;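 also: plate controls were DMSO wells for no effect and DEVD-CHO caspase inhibitor wells for full effect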
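Material: reconstituted apoptosome with Apaf-1, cytochrome c, caspase-9, procaspase-3, dATP / Buffer or medium: pH 7.5 Hepes buffer with CHAPS, BSA, DTT / Also added: cytochrome c with DEVD-Rh110 / Schedule: compound with Apaf-1, dATP, procaspase-3 30 min, then 50 min reaction, room temperature / Technique: rhodamine 110 fluorescence at Ex 480/Em 540 nm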
SENP7 block: SENP7 protease inhibition; recombinant SENP7, Z-RLRGG-aminoluciferin luminescence, 40 min; AID 434973; inhibition, % at 5 µM; Q9BQF6; 330,000 tested, 1.5% active;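 active = inhibition above about 50% at the single test dose, limit read from the data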;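 also: plate controls were DMSO with enzyme for no effect and no enzyme buffer wells for full effect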
SENP6 block: blocks the human protease SENP6; Recombinant SENP6 catalytic domain, aminoluciferin luminescence; inhibition, % at 10 µM; 330,000 tested, 1.8% active; AID 2599;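 active = inhibition above about 50% at the single tested dose, limit read from the data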;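 also: plate controls were DMSO wells with enzyme for no effect and DMSO wells lacking enzyme for full effect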
Target sequence (Q9GZR1 628-1112 limits assumed): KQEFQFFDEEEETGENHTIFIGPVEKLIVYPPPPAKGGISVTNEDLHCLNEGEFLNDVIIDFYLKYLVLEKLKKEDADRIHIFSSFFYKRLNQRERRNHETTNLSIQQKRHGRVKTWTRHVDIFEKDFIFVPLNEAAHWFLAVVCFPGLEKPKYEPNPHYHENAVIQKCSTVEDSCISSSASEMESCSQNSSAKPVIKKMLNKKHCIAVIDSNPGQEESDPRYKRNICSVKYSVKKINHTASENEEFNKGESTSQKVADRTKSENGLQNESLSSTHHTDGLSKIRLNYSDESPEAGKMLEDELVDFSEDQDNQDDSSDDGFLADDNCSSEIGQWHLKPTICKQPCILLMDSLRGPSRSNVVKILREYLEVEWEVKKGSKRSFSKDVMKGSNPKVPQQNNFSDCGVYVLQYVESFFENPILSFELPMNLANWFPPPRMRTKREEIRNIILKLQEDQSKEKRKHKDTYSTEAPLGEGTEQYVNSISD
SENP8 block-2: SENP8 protease inhibition. inhibition, % at 10 µM. AID 2540. purified SENP8, Z-RLRGG-aminoluciferin cleavage, luminescence. 330,000 tested, 1.2% active; in the data active = inhibition above about 50%
Apaf-1 inh conf2: Apaf-1 inhibition, single-dose confirmed. shares compounds with Apaf1 inhib. reconstituted apoptosome, caspase-3 DEVD-Rh110 fluorescence. inhibition, % at 20 µM. 1,800 tested, 25% active. AID 504614;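 active = mean inhibition of at least 40% at 20 µM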;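 also: plate controls were DMSO wells for no effect and DEVD-CHO caspase inhibitor control wells for full effect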
Rh110 quench: counter-screen for Apaf-1 inhibitors: fluorescence interference | 1,800 tested, under 10 active | shares compounds with Apaf1 inhib | activation (fluorescence interference), % at 20 µM | Rh110 fluorescence interference, quenched caspase reaction;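 active = signal rise of 40% or more at 20 µM, treated as a fluorescence artifact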
Apaf1 inh interf: counter-screen for Apaf-1 inhibitors: fluorescence interference, dose response | 460 tested, under 10 active | shares compounds with Apaf1 inhib | IC50, µM | fluorescence interference counterscreen, Apaf-1 assay format; call rule not given here
SENP8 conf: SENP8 (human) inhibition, single concentration confirmation; purified SENP8, Nedd8-AMC/pro-Nedd8 cleavage fluorescence, 30 min; 1,400 tested, 15% active; inhibition, % at 25 µM; AID 624319; shares compounds with SENP8 block-1; in the data active = inhibition mostly above about 39%, no sharp cut-off; inactive = mostly below about 34%
* = called active by the depositor; · = no result given; ! = a repeat was not active.

SMILES | SENP8 block-1 | UBC13 inh | Apaf1 inhib | SENP7 block | SENP6 block | SENP8 block-2 | Apaf-1 inh conf2 | Rh110 quench | others
Cc1ccc(F)c(S(=O)(=O)NC(=O)C2(C)CCN2C(=O)CC(c2ccccc2)c2ccccc2)c1 (stereo not drawn) | 16 | · | · | · | · | · | · | ·
COc1ccc2c(c1)nc(-c1cccc(Br)c1)c(=O)n2C(c1ccccn1)c1nc2ccccc2[nH]1 (stereo not drawn) | -378 | · | · | · | · | · | · | ·
CCOc1ccc(C(CN2CCOCC2)C(C)=O)cc1OC (stereo not drawn) | 14 | · | · | · | · | · | · | ·
O=C1c2cc(F)ccc2-n2c1nc1ccccc1c2=O | 42* | -63 | 63* | 24 | 43 | 19 | 52* | -1 | Apaf1 inh interf=>100;SENP8 conf=60*
c1coc(-c2nnc(-c3ccco3)nn2)c1 | 87* | 12 | 84* | 11 | 73* | 55* | 58* | 6 | Apaf1 inh interf=>100;SENP8 conf=70*
Cc1cccc(C(=O)NC2C(=O)NNC2c2ccc(Cl)cc2)c1 (stereo not drawn) | 44* | -32 | 54* | 14 | 19 | -2 | 23 | 9 | SENP8 conf=22
Cc1ccc(-n2c(O)c(/C=N/Nc3ccc(S(=O)(=O)N4CCOCC4)cc3[N+](=O)[O-])c3ccccc3c2=O)c(C)c1 | 19 | -60 | 51* | 3 | 5 | 3 | 31 | 6
CCS(=O)(=O)c1ccc(N=Nc2ccc(O)c3ncccc23)c(OC)c1 | 24 | -53 | 17 | 7 | 10 | 2 | · | ·
COc1cccc(NC(=O)C2(C)CCCN2C(=O)C(C)C)c1OC (stereo not drawn) | 10 | · | · | · | · | · | · | ·
CCC(CC)c1nnc(NC(=O)CN2C(=O)c3ccccc3C2=O)s1 | 7 | 6 | 87* | -2 | -5 | -12 | 4 | -3
COc1ccc(-c2cc(-c3ccc(OC)cc3)[nH]n2)cc1 | 12 | 21 | 26 | -1 | -19 | 6 | · | ·
CC1CCN(S(=O)(=O)N2CCC(C(=O)NC(C)c3ccccc3)CC2)CC1 (stereo not drawn) | 19 | · | · | · | · | · | · | ·
C[C@@H]1CCCCCCCCC(=O)OCCN(C(=O)OC(C)(C)C)[C@H](C)CCCCCCCCC(=O)OCCN1C(=O)OC(C)(C)C | 0 | -11 | 4 | 8 | -5 | -1 | · | ·
CC(=O)Nc1cccc(NC(=O)C2CCCN2C(=O)Nc2cccc(C)c2)c1 (stereo not drawn) | 2 | 8 | -7 | -4 | -14 | 0 | · | ·
CCCCCCC(=O)N=Nc1c(O)[nH]c2ccc([N+](=O)[O-])cc12 | 12 | 0 | -8 | 0 | -6 | 4 | · | ·
Cc1ccc(Cc2c(-c3ccccc3)nc3c(Cl)cc(C(F)(F)F)cn23)cc1 | -234 | · | · | · | · | · | · | ·
CN1CCc2c(C#N)c(N3CCCCC3)nc(NCc3ccccc3)c2C1 | -320 | 20 | 52* | 3 | 8 | -6 | 21 | 11
CCN(CC(=O)Nc1ccccc1C(F)(F)F)C(=O)c1ccccc1SCC(=O)N1CCCC1 | 12 | 16 | 43* | -5 | 0 | -1 | 29 | -6
COc1ccccc1NC(=O)c1cc2ccccc2o/c1=N\O | 13 | 14 | -3 | 7 | 3 | -23 | · | ·
Cc1cc(=O)n(-c2ccc3ccccc3n2)[nH]1 | 47* | -9 | 86* | 4 | 16 | -3 | 4 | 4 | SENP8 conf=17
CCOC1=C2[C@H](c3ccccc3)N(S(=O)(=O)c3ccc(C)cc3)[C@H](C(C)C)[C@H]2n2c(=O)n(-c3ccccc3)c(=O)n2C1 | 11 | · | · | · | · | · | · | ·
CCC(CO)Oc1cc(NCc2ccncc2)c2ncn(C(C)C)c2c1 (stereo not drawn) | 41* | 2 | 41* | 3 | 6 | 6 | 17 | -393 | SENP8 conf=29
CN(C)c1cccc2c1c(NC(=O)c1ccc(F)cc1)nn2C | 55* | -7 | 92* | 8 | 0 | 8 | 16 | 1 | SENP8 conf=15
OCC[C@@H]1C[C@H](O)[C@@H](O)[C@@]2(OCCCc3cc(C(F)(F)F)ccc32)O1 | 21 | · | · | · | · | · | · | ·
COC(=O)[C@@]12C[C@@H](CC(=O)N3CCSCC3)C(=O)N(Cc3cccc4ccccc34)C1=CCC(C)(C)C2 | 11 | · | · | · | · | · | · | ·
SMILES | SENP8 block-1 | UBC13 inh | Apaf1 inhib | SENP7 block | SENP6 block | SENP8 block-2 | Apaf-1 inh conf2 | Rh110 quench | others
Cc1ccc(S(=O)(=O)NC(=O)Nc2ccc(N(C)C)cc2)cc1 | 75* | -45 | 57* | 18 | 40 | 24 | 23 | 2 | SENP8 conf=64*
COc1ccc(NC(=O)NNc2cc(N3CCOCC3)nc(N3CCOCC3)n2)cc1 | 44* | -22 | 52* | 1 | 25 | -3 | 30 | 0 | SENP8 conf=39
CC1=NN(c2ccc(S(=O)(=O)O)cc2C)C(=O)C1 | 69* | -6 | 51* | 2 | 6 | -4 | 19 | 14 | SENP8 conf=11
CCCNC(=O)CSc1nnc(NC(=O)C2CC(=O)N(c3ccccc3OC)C2)s1 (stereo not drawn) | 27 | · | · | · | · | · | · | ·
Cc1[nH][nH]c(=O)c1C(c1ccc(-c2cccc(C(=O)O)c2)o1)c1c(C)[nH][nH]c1=O | 52* | -54 | 78* | 16 | 39 | 19 | 31 | 9 | SENP8 conf=70*
Oc1ccccc1O | 12 | 12 | -8 | -5 | -14 | 14 | · | ·
CCC(CO)Oc1cc(NCc2cccc(C)c2)c2ncn(C(C)C)c2c1 (stereo not drawn) | 42* | -6 | 54* | 10 | -5 | 3 | 28 | 6 | SENP8 conf=54*
Cc1cc(O)c(C(C)C)cc1N=Cc1cc([N+](=O)[O-])ccc1O | 73* | -29 | 44* | 14 | 25 | -1 | 7 | 1 | SENP8 conf=21
O=C(Cc1cc(=O)[nH][nH]1)N/N=C/c1c(Cl)cccc1Cl | 44*! | 4 | 64*! | -4 | 11 | 4 | 5 | -2 | SENP8 conf=19
O=C(Nc1ccon1)c1ccc(Cl)s1 | 9 | 3 | -14 | 0 | -2 | 0 | · | ·
CC1=NN(c2ccc(C(F)(F)F)cn2)C(=O)C1 | 75* | -42 | 62* | 12 | 15 | 8 | 61* | -4 | Apaf1 inh interf=>100;SENP8 conf=58*
COC(=O)c1ccccc1-c1ccc(C(c2c(C)[nH][nH]c2=O)c2c(C)[nH][nH]c2=O)o1 | 50* | -44 | 79* | 12 | 27 | 20 | 30 | 6 | SENP8 conf=42*
CC(C)CC1C(=O)N(Cc2cn(CC3CCCCC3)nn2)CCS(=O)(=O)N1Cc1ccc(-c2ccc(F)nc2)cc1 (stereo not drawn) | -16 | · | · | · | · | · | · | ·
O=C(Nc1ccccc1)Nc1cccc2ccccc12 | -57 | 20 | -20 | 24 | 23 | 5 | · | ·
CC1=NN(c2ccc(C)cc2C)C(=O)C1C(c1cccc(O)c1)C1C(=O)N(c2ccc(C)cc2C)N=C1C (stereo not drawn) | 60* | -30 | 85* | 10 | -5 | -3 | 27 | -2 | SENP8 conf=44*
COC(=O)c1ccc(C(=O)OC)c(NC(=O)Cc2cccs2)c1 | -497 | · | · | · | · | · | · | ·
